TRPC4 potent: TRPC4 (mouse) allosteric potentiation. Q9QUQ5. AID 2227. 310,000 tested, 0.42% active. B-score at 10 µM. HEK293 TRPC4beta/mu-opioid, DAMGO EC20, Fluo-4 Ca2+ flux; active compounds read high;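 active means B-score of calcium response area above 5 SD of library B-scores, with initial fluorescence ratio within 5 SD of library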;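 further: B-score of integrated fluorescence ratio over time as area under calcium response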
Target sequence (Q9QUQ5 whole entry, looked up): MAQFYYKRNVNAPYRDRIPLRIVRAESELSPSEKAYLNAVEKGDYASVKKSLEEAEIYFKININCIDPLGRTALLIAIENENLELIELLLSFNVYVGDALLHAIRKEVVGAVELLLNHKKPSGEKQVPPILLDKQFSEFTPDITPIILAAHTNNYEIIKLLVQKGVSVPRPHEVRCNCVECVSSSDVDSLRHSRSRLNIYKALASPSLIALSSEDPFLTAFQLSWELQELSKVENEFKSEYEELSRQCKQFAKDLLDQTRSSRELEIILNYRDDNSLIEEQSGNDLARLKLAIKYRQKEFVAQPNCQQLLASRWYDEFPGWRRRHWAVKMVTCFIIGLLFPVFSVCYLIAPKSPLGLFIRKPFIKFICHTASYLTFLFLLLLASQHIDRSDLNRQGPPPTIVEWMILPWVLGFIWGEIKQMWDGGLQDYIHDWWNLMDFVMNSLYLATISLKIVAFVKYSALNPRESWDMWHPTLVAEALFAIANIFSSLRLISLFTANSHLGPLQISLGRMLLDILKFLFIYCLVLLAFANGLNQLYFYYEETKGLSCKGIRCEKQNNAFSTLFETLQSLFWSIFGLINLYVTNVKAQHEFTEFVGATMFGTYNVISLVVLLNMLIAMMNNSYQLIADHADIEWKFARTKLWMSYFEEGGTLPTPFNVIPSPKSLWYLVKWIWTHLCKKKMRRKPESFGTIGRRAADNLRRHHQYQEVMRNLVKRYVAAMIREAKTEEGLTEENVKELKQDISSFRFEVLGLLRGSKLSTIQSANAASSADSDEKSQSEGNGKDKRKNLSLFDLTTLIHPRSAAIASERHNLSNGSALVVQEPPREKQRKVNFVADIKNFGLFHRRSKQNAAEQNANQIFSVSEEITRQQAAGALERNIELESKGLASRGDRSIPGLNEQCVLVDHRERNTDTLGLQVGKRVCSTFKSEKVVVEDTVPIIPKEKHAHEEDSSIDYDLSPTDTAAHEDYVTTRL
TRPC6 inh: mouse TRPC6 channel inhibition. HEK293-TRPC6, membrane potential dye, ACh-evoked depolarization; active compounds read low. B-score at 10 µM. AID 2553. 310,000 tested, 1.1% active. Q61143;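 active means B-score under library mean minus 3 SD, initial fluorescence not abnormally high, positive integrated signal ratio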;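 further: B-score derived from integrated fluorescence ratio over the kinetic read; more negative B-score means stronger inhibition of depolarization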
TRPC4 act: activators of mouse TRPC4 channel; HEK293 TRPC4beta/mu-opioid, Fluo4 calcium fluorescence; active compounds read high; Q9QUQ5; 310,000 tested, 0.49% active; B-score at 10 µM;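 active means B-score above 5 SD of library B-scores, and initial fluorescence ratio not above library mean plus 5 SD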;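 further: positive B-score marks a calcium rise read as TRPC4 activation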
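Test system: HEK293 cells stably co-expressing mouse TRPC4beta and mu-opioid receptor | Schedule: Fluo4 dye loading 45 min at room temperature, 110 s recording | Measured by: Kinetic Fluo4 calcium fluorescence, 5 s baseline at 1 Hz | Evaluation: B score of integrated ratio | Controls: Buffer (low) and maximal DAMGO (high)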
TRPC4 inh: inhibitors of mouse TRPC4 channel; Q9QUQ5; HEK293 TRPC4beta/mu-opioid, DAMGO-evoked Fluo4 calcium flux; active compounds read low; B-score at 10 µM; 300,000 tested, 0.39% active; AID 2247;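 active means B-score over 3 SD under the library average, no early fluorescence shift, positive overall ratio signal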
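Signal: kinetic Fluo4 fluorescence imaging of calcium influx. Material: stable TRPC4beta/mu-opioid receptor HEK293 cells. Probe or stimulus: DAMGO in two steps, submaximal then maximal.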
TRPC6 activator: mouse TRPC6 channel activation; Q61143; HEK293-TRPC6 membrane potential dye fluorescence; active compounds read high; B-score at 10 µM; 310,000 tested, 0.13% active; AID 2550;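 active means B-score of the integrated fluorescence ratio above library mean plus 3 SD, and starting fluorescence ratio within library mean plus 5 SD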;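 further: higher score means more depolarization so channel activation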
* hit, by the source's call; i = inactive. Rows were chosen to be rich in hits. Some 2.3% of all compounds tested hit in one or more screens of this group.

SMILES	TRPC4 potent	TRPC6 inh	TRPC4 act	TRPC4 inh	TRPC6 activator
Cc1cccc(C(=O)NNC(=S)NC(=O)c2cccs2)c1	i	i	212*	i	i
COc1ccc(/C=N/Nc2nc3ccccc3o2)cc1O	i	i	i	i	i
CCCn1c(N2CCN(C(=O)/C=C/C(=O)O)CC2)nc2ccccc21	i	i	57*	i	i
COc1ccc(Cl)cc1C(=O)Nc1ccccc1N1CCN(C)CC1	i	i	126*	i	i
O=C(Nc1ccon1)c1csc2ccccc12	i	i	i	-7*	i
CN(C)c1ccc(CNCCC(Cc2ccccc2)c2ccco2)cc1 (stereo not given)	i	i	46*	i	i
Cc1ccc(CSCC(=O)N2CCN(c3ccc(F)cc3)CC2)cc1	i	i	i	i	i
CN(C)CCN1C(=O)C2C(C(=O)Nc3cc(Cl)cc(Cl)c3)C3C=CC2(O3)C1C(=O)NC1CCCCC1 (stereo not given)	i	i	i	-7*	i
OC(CNCC1CCCO1)Cn1c2ccc(Cl)cc2c2cc(Cl)ccc21 (stereo not given)	i	i	i	i	i
CN(C)CCOC(=O)C1(c2ccccc2)CCOCC1	11*	i	i	i	i
COc1ccc(-n2c(O)c(/C=N/NS(=O)(=O)c3ccc(C)c([N+](=O)[O-])c3)c3ccccc3c2=O)cc1OC	i	i	56*	i	i
Nc1cc(=O)nc(SCC(=O)N2CCN(c3ccccc3)CC2)n1-c1ccccc1	i	i	i	i	i
Cc1ccccc1OCC(=O)Nc1ccccc1NC(=O)c1ccco1	i	i	i	i	i
CCCCCc1c(O)nc(SCCN(C)C)[nH]c1=O	i	i	93*	i	i
Cc1cc(Nc2cccc(Br)c2)c2ccccc2n1	i	i	i	i	i
O=C(NCCN1CCOCC1)c1ccc2c(c1)N(Cc1ccc(F)cc1)C(=O)CS2	i	i	i	-7*	i
O=C(O)c1ccc(NC(=S)NC(=O)c2ccc(-c3ccccc3)cc2)cc1	i	i	i	-6*	i
NCCc1nc(-c2ccccc2)cs1	i	i	116*	i	i
COc1cc(NC(=O)CSc2ncnc3sc4c(c23)CCC(C)C4)c(C(=O)O)cc1OC (stereo not given)	i	i	i	-6*	i
CN(C)CCCOc1cccc(Oc2ccccc2)c1	12*	i	i	i	i
O=C(NC1CC1)C1=C[C@H](C2CCCCC2)C[C@H](OCc2ccc(CO)cc2)O1	i	i	249*	-6*	i
Cc1cccc(C(=O)NNC(=S)NC(=O)c2ccccc2)c1	i	i	173*	i	i
CC(O)(C#CCN1CCOCC1)c1ccccc1 (stereo not given)	i	i	i	i	i
O=C(N/N=C/c1cccs1)C1COc2ccccc2O1 (stereo not given)	i	i	i	i	i
CCCN(CCC)CCCNC(=O)c1ccc(CS(=O)(=O)c2c(Cl)cccc2Cl)o1	i	i	79*	i	i
SMILES	TRPC4 potent	TRPC6 inh	TRPC4 act	TRPC4 inh	TRPC6 activator
O=C(O)CCC(=O)NCCn1c(-c2ccccc2)csc1=Nc1ccccc1	i	i	i	i	i
COc1ccc(C)cc1NC(=O)CCN1CC(C)OC(C)C1 (stereo not given)	i	i	i	i	i
COc1cc(Cl)ccc1NC(=O)COc1ccccc1C(=O)NN	i	i	i	i	i
COc1ccc(CN(C)CC(=O)Nc2sc3c(c2C#N)CCC3)cc1OC	i	i	i	-6*	i
CN1CCN(c2ccc(Cl)cc2NC(=O)/C=C/c2ccc(F)cc2)CC1	13*	i	i	i	i
Cc1ccc(C)c(N2CCN(C(=O)c3ccc(N4CCOCC4)c([N+](=O)[O-])c3)CC2)c1	i	i	i	i	i
O=C(Nc1ccc2c(c1)CCC2)c1ccc(Cl)nc1	i	i	i	-6*	i
CCc1cc(C(c2cccc(OC)c2)N2CCOCC2)c(NC(=O)c2ccccc2)s1 (stereo not given)	i	i	i	-6*	i
Cc1cc(-c2nnc(SCC(=O)Nc3ccccc3C(F)(F)F)o2)c(C)n1-c1ccccc1	i	i	i	i	i
COc1cccc(-c2nnn(CC(=O)N(CC(C)C)C3CCS(=O)(=O)C3)n2)c1 (stereo not given)	i	i	i	i	i
COc1ccc(COC(=O)c2cccc(S(=O)(=O)N3CCCC3)c2)cc1F	i	i	i	i	i
CCC(=O)c1ccccc1OCCCN1CCC(Cc2ccccc2)CC1	i	-6.47*	i	i	i
C=CCNc1nc(C(=O)OCC(=O)NCc2ccccc2OC)cs1	i	i	i	i	i
O=C(CN1CC[n+]2c(-c3cccs3)csc21)c1ccc(Br)cc1	i	-5.01*	i	i	i
CCOc1ccc([N+](=O)[O-])cc1CNC1CCCCCCC1	i	-5.89*	i	i	i
Cc1[nH]nc(N)c1N=Nc1ccc(Br)cc1	i	-5.58*	i	i	i
O=S(=O)(c1ccc(Oc2ccc(Br)cc2)cc1)N1CCOCC1	17*	i	i	i	i
COc1cc(/C=C(/C#N)C(=O)c2c(C)[nH]c3ccccc23)ccc1OCC#N	10*	i	i	i	i
CNCCCOc1cccc(OC(C)C)c1	i	i	i	i	i
Cc1ccccc1C1=NC(C(F)(F)F)(C(F)(F)F)c2c(n(C)c(=O)n(C)c2=O)N1	i	i	i	i	i
COc1ccc(Cl)cc1-c1nc(SCC(=O)NC2CC2)n[nH]1	i	i	i	i	i
COc1cccc(NC(=O)c2c(C)nn(-c3ccccc3)c2Cl)c1	i	i	i	i	i
O=C(c1ccccc1F)N1CCN(c2ccc([N+](=O)[O-])cc2-n2cccc2)CC1	18*	i	i	i	i
COC(=O)c1ccccc1NC(=O)CN1CCN(C23CC4CC(CC(C4)C2)C3)CC1	i	i	i	i	19.8*

Source: PubChem
